Screening results from PubChem.
This is a sample that favours compounds with a hit; in the whole collection about 1.9% have one here.
Scp-1 inhibitor: blocks human Scp-1 phosphatase activity. Q9GZU7. inhibition, % at 20 µM. Recombinant Scp1, phosphopeptide, malachite green phosphate absorbance. AID 493091. 0.88% of 340,000 active;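 active = inhibition above about 50% at 20 µM, limit read from the data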;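 also: plate controls were DMSO wells with enzyme for no effect and wells lacking enzyme for full effect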
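Times: enzyme reaction 45 min at room temperature, colour 5 min, stabilisation 30 min. Material: SCP-1 catalytic fragment, aa 76-261. Medium: Acidic Tris acetate buffer with magnesium and detergent. Signal: colorimetric free-phosphate detection, absorbance 630 nm. Read-out basis: % inhibition of SCP-1 phosphate liberation. Reagent: Phosphorylated 17-residue peptide substrate.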
LMPTP inh: LMPTP (human) inhibition | P24666 | recombinant LMPTP-A, OMFP fluorogenic substrate, fluorescence intensity | inhibition, % at 20 µM | 0.22% of 360,000 active;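 active = compounds that cut the enzyme signal by at least half of the control window in the single-dose screen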;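 also: plate controls were DMSO wells with enzyme plus substrate for no effect and substrate without enzyme for full effect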
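Assay system: LMPTP-A, protein tyrosine phosphatase of low molecular weight / Medium: pH 6.0 Bis-Tris buffer with DTT and Triton X-100 / Schedule: 50 min enzyme reaction at room temperature, protected from light / Measured by: endpoint fluorescence intensity from OMFP dephosphorylation / Read-out basis: % inhibition relative to no-enzyme and uninhibited control wells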
STEP block: inhibitors of human striatal-enriched phosphatase STEP | P54829 | recombinant STEP, OMFP fluorogenic substrate, fluorescence | inhibition, % at 20 µM | 0.25% of 360,000 active;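 active = inhibition at 20 µM, scaled per plate between control wells, above about 37%, limit read from the data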;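 also: 0% = DMSO with enzyme and substrate and 100% = substrate only without enzyme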
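Assay system: isolated STEP enzyme / Timing: 20 min at room temperature, dark / Doses: 20 µM, 1% DMSO / Technique: fluorescence intensity, excitation 480 nm, emission 540 nm / Reagent: fluorogenic phosphatase substrate OMFP at 25 µM final / Measure: percent inhibition scaled to no-enzyme and uninhibited-enzyme controls, plate-pattern corrected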
FAS TE block: FAS thioesterase (human) inhibition; recombinant FAS-TE, OMFH fluorogenic substrate, fluorescence endpoint; P49327; inhibition, % at 15 µM; AID 602261; 0.67% of 360,000 active;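 active = compounds whose normalised, plate-corrected inhibition of enzyme fluorescence in the single-dose primary screen is 50% or more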;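 also: 0% = DMSO with enzyme and 100% = substrate without enzyme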
SUMO1-SIM PPI: alters human SUMO1 binding to SIM partners; P63165; SUMO1 binding to a labelled peptide, TR-FRET, 1 h; inhibition, % at 20 µM; 0.33% of 360,000 active; in the data active = inhibition above about 37%
Active calls of the source: *; . = no result given.

SMILES	Scp-1 inhibitor	LMPTP inh	STEP block	FAS TE block	SUMO1-SIM PPI
CN(C)C(CNc1ccc(S(C)(=O)=O)cc1[N+](=O)[O-])c1ccccc1 (configuration not stated)	1.8	-0.9	1.3	-5.0	-39.4
O=C1C=CC(=O)c2c(O)c(N3CCN(CCO)CC3)c(Cl)c(O)c21	73.1*	76.0*	26.8	1.2	90.5*
Cc1cc(N2CCN(C(=O)Oc3ccc([N+](=O)[O-])cc3)CC2)c2ccccc2n1	.	50.5*	.	5.7	-21.9
Nc1nc(N)c2c(ccc3c2ccn3Cc2cccc([N+](=O)[O-])c2)n1	.	68.6*	8.1	30.8	10.4
O=[N+]([O-])c1ccccc1SNc1ccccc1	.	1.4	0.5	29.9	-29.0
Cc1sc2cc3c(c(C(=O)c4ccccc4)[n+]2c1C)-c1cccc2cccc-3c12	14.1	.	.	.	.
Cc1cc(C)n(-c2nc3ccccc3nc2N2CCN(S(=O)(=O)c3ccc4ccccc4c3)CC2)n1	-2.2	5.3	0.4	66.7*	4.7
CCOC(=O)c1c(C)[nH]c(C)c1C(=O)COC(=O)/C=C/c1ccco1	11.3	-0.3	-2.9	0.5	-16.2
O=C(NNc1cc(N2CCCC2)nc(N2CCCC2)n1)c1ccc([N+](=O)[O-])cc1	-6.5	11.0	-0.4	29.5	37.1*
CC(=O)c1ccc(OCCCC(=O)OCC(=O)Nc2ccc3[nH]c(=O)[nH]c3c2)cc1	-2.8	-1.8	-2.0	-5.7	75.8*
O=C(Nc1ccc(F)cc1)c1ccc(NC(=O)C2CCCO2)cc1 (configuration not stated)	0.1	-1.0	0.8	-3.4	4.0
CC(C)(C)S(=O)N1Cc2cn(Cc3ccccc3)c(=O)cc2[C@H]1CCO (some centres not stated)	-0.1	-2.1	-3.0	-11.9	-0.3
COc1ccc(N2CCN(CCC(=O)c3ccc4ccccc4c3)CC2)cc1	-6.5	1.5	1.4	5.0	-14.3
Cc1ccccc1C(C(=O)NC1CCCC1)N(C(=O)Cc1cccs1)c1ccc2c(c1)OCCO2 (configuration not stated)	-14.9	2.0	3.0	53.9*	-3.1
N#Cc1nc(-c2ccc(OCc3ccc(Cl)cc3)cc2)oc1N1CCC(C(N)=O)CC1	-0.4	3.3	8.2	-0.5	71.4*
COc1cc(OC)cc(C(=O)Nc2ccc(N3CCN(C(=O)c4cccs4)CC3)cc2)c1	-2.4	2.6	3.1	9.4	42.3*
COC(=O)[C@@]12C[C@@H](CC(=O)NCCC(C)C)C(=O)N(Cc3cccc4ccccc34)C1=CCC(C)(C)C2	.	3.0	.	.	1.5
NCCCC[C@H]1NC(=O)[C@H](CCC(=O)O)NC(=O)c2cc([N+](=O)[O-])cc(I)c2OCC[C@@H](C(N)=O)NC1=O	91.3*	.	.	.	.
CN(c1cccc(NC(=O)c2ccc(C(C)(C)C)cc2)c1)S(C)(=O)=O	-3.5	1.1	1.6	8.9	43.9*
Cc1nc(N)nc(N)c1CCCc1ccc(Cl)c(Cl)c1	-7.2	64.1*	0.0	-4.0	-2.8
COCC(=O)N(C)C[C@H]1N[C@@](Cc2ccccc2)(C(=O)OC)[C@H]2C(=O)N(C)C(=O)[C@@H]12	9.5	-0.7	-1.9	-11.8	-4.6
COCCCn1cc(CN2CC(N3CCN(Cc4cccc(C)c4)CC3)CS2(=O)=O)nn1 (configuration not stated)	.	-1.1	.	-9.2	-0.4
O=C1C(=Cc2ccco2)CCCC1=Cc1ccco1	66.5*	11.2	6.9	-0.1	10.6
CN1CCN(C(=O)/C=C/c2ccc([N+](=O)[O-])o2)CC1	-15.2	-3.4	3.6	-1.8	-22.4
O=C(O)CCN1C(=O)/C(=C2\C(=O)N(Cc3ccccc3Cl)c3ccccc32)SC1=S	.	80.4*	98.5*	1.3	29.9
SMILES	Scp-1 inhibitor	LMPTP inh	STEP block	FAS TE block	SUMO1-SIM PPI
C=CCOC(=O)c1[nH]c2c(c1C)C(=O)CC(c1ccco1)C2 (configuration not stated)	60.0*	.	.	.	.
COc1ccc(S(=O)(=O)N2CCN(C(=O)CC3CC4CCC3C4)CC2)cc1 (configuration not stated)	8.0	-0.7	1.7	7.8	-0.4
N#C/C(=C\c1ccc([N+](=O)[O-])o1)C(=O)Nc1ccc(F)cc1	56.5*	5.8	0.8	10.6	9.1
Cc1cc(/C=N/Nc2ccc([N+](=O)[O-])cn2)c(C)n1-c1ccc(C(=O)O)cc1	57.0*	12.0	6.1	36.1	10.2
Cc1ccc(C(=O)COC(=O)c2cc(=O)[nH]c3ccccc23)cc1C	80.6*	23.9	24.6	5.6	9.7
COc1ccc2c(c1)[C@H]1[C@H](CO2)[C@H](c2ccccc2)[C@]2(C)C(=O)Nc3cc(OC)c(OC)cc3C(=O)N12	-3.0	-0.3	-0.4	35.7	-1.4
COc1ccc(C(=O)C(=O)N2CCC(c3ccccc3)CC2)cn1	.	-1.5	.	.	-3.9
Cc1ccc(S(=O)(=O)N2CCC(C(=O)N3CCCCCCC3)CC2)cc1C	.	-1.1	-2.4	3.9	1.4
CCOC(=O)C1=C(C)N=c2s/c(=C/c3ccc(OCC(=O)O)c(OC)c3)c(=O)n2C1c1ccc(Cl)cc1 (configuration not stated)	51.0*	3.0	36.3	-9.5	6.7
O=C1CC(c2ccco2)CC(O)=C1C=NCC1CCNCC1 (configuration not stated)	-4.9	0.3	0.5	-8.1	49.2*
Nn1c(SCC(=O)Nc2ccc(F)cc2F)nnc1C1CCCCC1	-8.0	0.5	-3.1	-6.0	4.7
C/C=C/COC(=O)c1[nH]c2c(c1C)C(=O)CC(c1ccco1)C2 (configuration not stated)	52.4*	61.2*	-0.1	5.9	14.1
O=C(Nc1ccc(C(F)(F)F)cc1)c1ccc(NC(=O)C2CCCO2)cc1 (configuration not stated)	32.6	39.7	51.6*	-2.2	17.9
COc1ccccc1C(=O)NCC(=O)OCC(=O)Nc1ccc2[nH]c(=O)[nH]c2c1	-6.6	-0.5	-2.9	-6.0	46.8*
C[C@H]1CN([C@@H](C)CO)C(=O)c2cc(Br)cnc2O[C@H]1CN(C)C(=O)C1CC1	.	-0.8	-0.2	-7.4	-1.4
Cc1ccc(C)c(N2CCN(S(=O)(=O)c3ccc4c(c3)C(C)(C)C(=O)N4C)CC2)c1	3.4	3.6	-1.8	23.0	0.4
CC(C)Nc1ncnc2[nH]ncc12	-9.6	-2.4	5.4	-12.0	2.1
O=C(Nc1cccc(Cl)c1)c1cc(N=Nc2ccc([N+](=O)[O-])cc2Cl)ccc1O	70.6*	12.5	31.9	28.1	100.2*
O=C1CC(c2ccco2)CC(O)=C1C=NCCN1CCNCC1 (configuration not stated)	-6.0	-5.4	0.7	-7.9	-0.4
O=C(NN1C(=O)/C(=C/C=C/c2ccco2)SC1=S)c1ccccc1O	74.0*	61.2*	14.0	5.3	76.7*
COCc1nnc(NC(=O)CS(=O)(=O)c2ccc(C)cc2)s1	-5.5	-2.3	1.6	-2.5	-39.2
COC(=O)Cn1c(C)c(C(C)=O)c(C(C)=O)c1C	-15.4	1.2	-3.1	-6.1	47.9*
Cc1ccc(S(=O)(=O)Nc2ccc(Cl)cc2C(=O)c2ccc(F)cc2)cc1	-2.7	0.0	-0.3	8.2	1.8
CCc1nc2ccc(C(=O)NCC3CCCCC3)cn2c1N(C)Cc1nccs1	.	-2.1	0.0	-1.5	3.2
C[C@H](CO)N1C[C@H](C)[C@H](CN(C)S(=O)(=O)c2cn(C)cn2)Oc2ccc(NC(=O)Nc3ccc(C(F)(F)F)cc3)cc2CC1=O	-4.4	0.1	-2.3	0.8	-2.0
